Experimental data reported in ChEMBL document CHEMBL1155063 (Bioorg Med Chem, 2008).
Activity calls are given as the source filed them. The calls are words filed in the database; no cut-off is given here.

How the values were obtained:
[1] = test system: ACHN; test: Cytotoxicity against human ACHN cells at 10 uM after 48 hrs by MTT assay; format: functional
How it was run: (§1)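 Single-dose screen on the NCI 60-cell-line panel, run to the Developmental Therapeutics Program protocol (one-dose mean graph). Each value is the growth percentage of treated cells against untreated control cells.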

[2] = Cytotoxicity against human TERT immortalized BJ1 cells at 1 uM after 48 hrs by MTT assay relative to control; format: cell-based, BJ
How it was run: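 hTERT-immortalized BJ1 fibroblasts were grown in DMEM with 10% FCS, 1 mM pyruvate and 4 mM […]. Cells (about 2 × 10^3 per well) were seeded and held 24 h at 37 °C. Compounds were freshly dissolved in DMSO, diluted into medium and left on the cells 48 h. MTT was added for 4 h, then SDS/DMF lysis buffer for 16 h. Absorbance was read at 550 nm and expressed relative to untreated cells (100%).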

[3] = test system: M14; test: Cytotoxicity against human M14 cells at 10 uM after 48 hrs by MTT assay; format: functional; conditions: M14, 48 h, values are per cent of control; how it was run: as §1
[4] = test system: OVCAR-5; test: Cytotoxicity against human OVCAR5 cells at 10 uM after 48 hrs by MTT assay; format: functional; conditions: OVCAR-5, 48 h; how it was run: as §1
[5] = test system: U-251; test: Cytotoxicity against human U251 cells at 10 uM after 48 hrs by MTT assay; format: functional; conditions: U-251, 48 h, values are per cent of control
How it was run: (§2)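 Single-dose screen in the NCI 60-cell-line panel, run according to the Developmental Therapeutics Program protocol (one-dose mean graph). The result is the growth percentage of treated cells relative to untreated control cells.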

[6] = test system: SF-539; test: Cytotoxicity against human SF539 cells at 10 uM after 48 hrs by MTT assay; format: functional; conditions: SF-539, 48 h, values are per cent of control; how it was run: as §1
[7] = test system: HCT-29; test: Growth percent of human HCT29 cells at 10 uM after 48 hrs by MTT assay; conditions: HCT-29, 48 h
[8] = test system: SN12C; test: Cytotoxicity against human SN12C cells at 10 uM after 48 hrs by MTT assay; format: functional; how it was run: as §1
[9] = test system: SK-OV-3; test: Cytotoxicity against human SKOV3 cells at 10 uM after 48 hrs by MTT assay; format: functional; conditions: SK-OV-3, 48 h; how it was run: as §1
[10] = Cytotoxicity against human H1299 cells at 10 uM after 48 hrs by MTT assay realtive to control; format: functional; conditions: NCI-H1299, 48 h
How it was run: (§3)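 H1299 non-small-cell lung cells were kept in RPMI 1640 with 10% FBS and penicillin/streptomycin at 37 °C under 5% CO2. About 2 × 10^3 cells per well were pre-incubated for 24 h. Compound was added from freshly made DMSO solution diluted in complete medium and left for 48 h. MTT was then added for 4 h at 37 °C, followed by 20% SDS/50% DMF lysis buffer for 16 h at 37 °C, and absorbance read at 550 nm.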

[11] = test system: NCI-H522; test: Growth percent of human NCI-H522 cells at 10 uM after 48 hrs by MTT assay; conditions: NCI-H522, 48 h
[12] = test system: SF-295; test: Cytotoxicity against human SF295 cells at 10 uM after 48 hrs by MTT assay; format: functional; conditions: SF-295, 48 h, values are per cent of control; how it was run: as §1
[13] = test system: HCT-15; test: Growth percent of human HCT15 cells at 10 uM after 48 hrs by MTT assay; conditions: HCT-15, 48 h
[14] = target: T1, Telomerase reverse transcriptase (Homo sapiens, UniProt O14746); test: Effect on human TERT expressed in H1299 cells at 1 uM after 24 hrs by SEAP assay relative to control
T1 sequence (O14746 whole entry): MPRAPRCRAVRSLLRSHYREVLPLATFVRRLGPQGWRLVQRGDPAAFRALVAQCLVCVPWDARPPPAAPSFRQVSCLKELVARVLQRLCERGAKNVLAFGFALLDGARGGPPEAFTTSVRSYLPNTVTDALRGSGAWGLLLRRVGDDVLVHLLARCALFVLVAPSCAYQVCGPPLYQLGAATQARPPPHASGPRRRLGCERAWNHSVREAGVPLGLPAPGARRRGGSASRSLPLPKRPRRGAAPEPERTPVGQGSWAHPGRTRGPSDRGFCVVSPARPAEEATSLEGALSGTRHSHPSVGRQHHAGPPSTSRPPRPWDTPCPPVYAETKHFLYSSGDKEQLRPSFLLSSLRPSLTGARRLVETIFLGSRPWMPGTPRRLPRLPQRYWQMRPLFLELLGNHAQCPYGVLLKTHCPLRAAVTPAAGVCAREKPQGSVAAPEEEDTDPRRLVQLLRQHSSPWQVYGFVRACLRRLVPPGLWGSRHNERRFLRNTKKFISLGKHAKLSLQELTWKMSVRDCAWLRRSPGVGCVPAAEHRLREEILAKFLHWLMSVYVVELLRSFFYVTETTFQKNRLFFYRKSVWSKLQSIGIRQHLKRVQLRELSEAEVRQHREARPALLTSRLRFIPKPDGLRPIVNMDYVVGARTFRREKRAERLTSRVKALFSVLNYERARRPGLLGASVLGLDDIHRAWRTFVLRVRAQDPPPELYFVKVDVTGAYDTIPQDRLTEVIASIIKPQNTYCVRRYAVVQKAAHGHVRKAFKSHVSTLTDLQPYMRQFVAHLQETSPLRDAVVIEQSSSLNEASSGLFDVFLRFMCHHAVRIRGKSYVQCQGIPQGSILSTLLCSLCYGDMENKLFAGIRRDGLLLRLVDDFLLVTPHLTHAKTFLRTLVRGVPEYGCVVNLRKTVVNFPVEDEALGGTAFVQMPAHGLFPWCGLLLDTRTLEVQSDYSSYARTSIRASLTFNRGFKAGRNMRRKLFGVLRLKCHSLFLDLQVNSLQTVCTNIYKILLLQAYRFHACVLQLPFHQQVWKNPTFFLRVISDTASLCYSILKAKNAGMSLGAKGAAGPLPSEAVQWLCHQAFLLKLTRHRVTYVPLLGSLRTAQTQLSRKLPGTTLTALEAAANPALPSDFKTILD

[15] = test system: SK-MEL-28; test: Cytotoxicity against human SK-MEL-28 cells at 10 uM after 48 hrs by MTT assay; format: functional; conditions: SK-MEL-28, 48 h, values are per cent of control; how it was run: as §1
[16] = test system: LOX IMVI; test: Cytotoxicity against human LOXIMVI cells at 10 uM after 48 hrs by MTT assay; format: functional; conditions: values are per cent of control; how it was run: as §1
[17] = test system: DU-145; test: Cytotoxicity against human DU145 cells at 10 uM after 48 hrs by MTT assay; format: functional; conditions: DU-145, 48 h, values are per cent of control; how it was run: as §1
[18] = test system: HOP-62; test: Cytotoxicity against human HOP62 cells at 10 uM after 48 hrs by MTT assay; format: functional; conditions: HOP-62, 48 h; how it was run: as §1
[19] = test system: HCC 2998; test: Growth percent of human HCC2998 cells at 10 uM after 48 hrs by MTT assay; conditions: HCC 2998, 48 h
[20] = test system: MDA-MB-231; test: Cytotoxicity against human MDA-MB-231/ATCC cells at 10 uM after 48 hrs by MTT assay; format: functional; conditions: MDA-MB-231, 48 h; how it was run: as §1
[21] = test system: PC-3; test: Cytotoxicity against human PC3 cells at 10 uM after 48 hrs by MTT assay; format: functional; conditions: PC-3, 48 h, values are per cent of control; how it was run: as §1
[22] = test system: A498; test: Cytotoxicity against human A498 cells at 10 uM after 48 hrs by MTT assay; format: functional; conditions: A498, 48 h; how it was run: as §1
[23] = test system: SK-MEL-5; test: Cytotoxicity against human SK-MEL-5 cells at 10 uM after 48 hrs by MTT assay; format: functional; conditions: SK-MEL-5, 48 h, values are per cent of control; how it was run: as §1
[24] = test system: KM12; test: Cytotoxicity against human KM12 cells at 10 uM after 48 hrs by MTT assay; format: functional; conditions: KM12, 48 h; for growth, % of control at 10 µM: values are per cent of control; how it was run: as §1
[25] = target: T1, Telomerase reverse transcriptase; test: Effect on human TERT expressed in BJ1 cells at 10 uM after 24 hrs by SEAP assay relative to control; conditions: BJ
[26] = test system: NCI/ADR-RES; test: Cytotoxicity against human NCI/ADR-RES cells at 10 uM after 48 hrs by MTT assay; format: functional; how it was run: as §1
[27] = test system: BT-549; test: Cytotoxicity against human BT549 cells at 10 uM after 48 hrs by MTT assay; format: functional; conditions: BT-549, 48 h; how it was run: as §1
[28] = Cell viability of human H1299 cells at 1 uM after 48 hrs by MTT assay relative to control; conditions: NCI-H1299, 48 h
[29] = test system: SNB-19; test: Cytotoxicity against human SNB19 cells at 10 uM after 48 hrs by MTT assay; format: functional; conditions: SNB-19, 48 h, values are per cent of control; how it was run: as §1
[30] = test system: SW-620; test: Cytotoxicity against human SW620 cells at 10 uM after 48 hrs by MTT assay; format: functional; conditions: SW-620, 48 h, values are per cent of control; how it was run: as §2
[31] = Cytotoxicity against human H1299 cells at 100 uM after 48 hrs by MTT assay realtive to control; format: functional; conditions: NCI-H1299, 48 h; how it was run: as §3
[32] = target: T1, Telomerase reverse transcriptase; test: Inhibition of telomerase in human H1299 cells at 1 to 20 uM by TRAP assay; format: cell-based
How it was run: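 Modified TRAP assay using 2 µg total lysate from H1299 lung cancer cells as the telomerase source. Compounds were tested at 1, 5, 10 and 20 µM. Products were resolved on 10% polyacrylamide gels and stained with SYBR Green. A Taq-polymerase internal control was included, along with positive and negative controls.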

SMILES	growth percent at 10 µM [1]	viability at 48 h, 1 µM [2]	growth, % of control at 10 µM [3]	growth percent at 10 µM [4]	growth, % of control at 10 µM [5]	growth, % of control at 10 µM [6]	growth percent at 10 µM [7]	growth percent at 10 µM [8]	growth percent at 10 µM [9]	viability at 10 µM [10]	growth percent at 10 µM [11]	growth, % of control at 10 µM [12]	growth percent at 10 µM [13]	residual activity [14]	growth, % of control at 10 µM [15]	growth, % of control at 10 µM [16]	growth, % of control at 10 µM [17]	growth percent at 10 µM [18]	growth percent at 10 µM [20]	growth, % of control at 10 µM [21]	also measured
CC(=O)Nc1ccc2c(c1)C(=O)c1cc(NC(C)=O)ccc1C2=O	96.9%	106%	105%	102%	95.1%	103%	107%	113%	101%	83%	93.6%	103%	93.9%	97%	118%	99%	117%	111%	104%	103%	growth percent at 10 µM [19]: 105%; growth percent at 10 µM [22]: 116%; growth, % of control at 10 µM [23]: 109%; growth percent at 10 µM [24]: 106%; residual activity [25]: 117%; growth percent at 10 µM [26]: 114%; growth percent at 10 µM [27]: 93.3%; cell viability at 1 µM [28]: 117%; growth, % of control at 10 µM [29]: 94.4%; growth, % of control at 10 µM [30]: 103%; viability at 100 µM [31]: 55%
CCN(CC)CCC(=O)Nc1ccc2c(c1)C(=O)c1cc(NC(=O)CCN(CC)CC)ccc1C2=O	11.1%	103%	62.8%	33.6%	21.6%	37.1%	3.3%	8.63%	44%	41%	28%	-19.9%	17.4%	76%	2.56%	3.39%	10.2%	11.7%	31.3%	13.6%	Activity [32]: Active; growth percent at 10 µM [22]: -38.8%; growth, % of control at 10 µM [23]: 82.8%; growth, % of control at 10 µM [24]: 21.8%; residual activity [25]: 49%; growth percent at 10 µM [26]: 59.5%; growth percent at 10 µM [27]: 57%; cell viability at 1 µM [28]: 106%; growth, % of control at 10 µM [29]: 75.8%; growth, % of control at 10 µM [30]: 16.9%; viability at 100 µM [31]: 1%
O=C1c2ccc(NC(=O)C3CC3)cc2C(=O)c2cc(NC(=O)C3CC3)ccc21	86.7%	60%	98.9%	112%	72.6%	93.2%	106%	82.9%	93.2%	36%	89.4%	86.6%	86.3%	80%	109%	90.3%	98.8%	91.6%	97%	107%	growth percent at 10 µM [19]: 132%; growth percent at 10 µM [22]: 92.3%; growth, % of control at 10 µM [23]: 75.7%; growth percent at 10 µM [24]: 92.7%; growth percent at 10 µM [26]: 90.8%; growth percent at 10 µM [27]: 92.5%; cell viability at 1 µM [28]: 46%; growth, % of control at 10 µM [29]: 98.8%; growth, % of control at 10 µM [30]: 105%; viability at 100 µM [31]: 43%
CN(C)CC(=O)Nc1ccc2c(c1)C(=O)c1cc(NC(=O)CN(C)C)ccc1C2=O	66.4%	96%	75%	73.2%	16.1%	-3.72%	11.7%	28%	70.3%	55%	61.8%	-83.5%	16.3%	87%	32.1%	-52.3%	78.7%	29%	4.49%	59%	growth percent at 10 µM [19]: -74%; growth percent at 10 µM [22]: -6.39%; growth, % of control at 10 µM [23]: 82.6%; growth, % of control at 10 µM [24]: 67%; residual activity [25]: 44%; growth percent at 10 µM [26]: 47.8%; growth percent at 10 µM [27]: 85.4%; cell viability at 1 µM [28]: 92%; growth, % of control at 10 µM [29]: 79.6%; growth, % of control at 10 µM [30]: 23.4%; viability at 100 µM [31]: 15%
